The text below walks through data of publication PMC11439047 (Nature Communications, 2024).

Experiment [1] concerns the target T1, P2X1 receptor K140A (Homo sapiens, UniProt P51575, K140A).
T1 sequence (P51575 1-399 K140A): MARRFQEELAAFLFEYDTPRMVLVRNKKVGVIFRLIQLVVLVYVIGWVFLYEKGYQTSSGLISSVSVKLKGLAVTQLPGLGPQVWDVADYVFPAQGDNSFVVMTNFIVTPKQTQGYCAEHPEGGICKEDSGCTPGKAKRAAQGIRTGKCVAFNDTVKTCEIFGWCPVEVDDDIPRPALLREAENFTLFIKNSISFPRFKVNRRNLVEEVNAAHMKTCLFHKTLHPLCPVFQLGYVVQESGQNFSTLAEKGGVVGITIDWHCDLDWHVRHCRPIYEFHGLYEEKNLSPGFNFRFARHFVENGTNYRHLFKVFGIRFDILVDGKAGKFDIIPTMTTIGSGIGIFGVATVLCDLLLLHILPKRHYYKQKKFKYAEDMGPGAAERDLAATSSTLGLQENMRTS
Briefly: Saturation radioligand binding with [3H]-α,β-methylene ATP. The essentials: (§1)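 Whole HEK293 Flp-In T-REx cells stably expressing receptor, tetracycline-induced (150 ng/ml, 2 days), 15,000 cells/well, washed in HEPES binding buffer pH 7.4 with Ca2+/Mg2+. Increasing [3H]-α,β-methylene ATP added, 3 h room temperature with gentle agitation; non-specific binding with 10 μM ATP. Ice-cold 0.9% NaCl washes, scintillation counting (CCPM). Specific binding fitted one-site; values above 300 nM termed not defined.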

The target of experiment [2] is T2, P2X1 receptor D170A (Homo sapiens, UniProt P51575, D170A).
T2 sequence (P51575 1-399 D170A): T1 sequence (P51575 1-399 K140A) with A140K, D170A
Nature of the experiment: Calcium ion influx assay. It is filed as cell-based. Summed up: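 Tetracycline-induced (150 ng/mL, 2 days) stable HEK293 Flp-In T-REx cells at 15,000 cells/well, loaded with Fluo-8 for 1 h at 37 °C in probenecid-containing HEPES buffer, pH 7.4. Then 30 min buffer incubation, 20 s baseline, agonist addition and 2 min reading (ex 485/em 525 nm). Max-minus-min fluorescence normalised to 10 µM ionomycin, rescaled 0–100. Constrained four-parameter fit; EC50 per experiment; four independent experiments, triplicate.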

Experiment [3] concerns the target T3, P2X1 receptor R139P (Homo sapiens, UniProt P51575, R139P).
T3 sequence (P51575 1-399 R139P): T1 sequence (P51575 1-399 K140A) with R139P, A140K
Briefly: Saturation radioligand binding with [3H]-α,β-methylene ATP. The essentials: as §1

Experiment [4] addresses T4, P2X1 receptor D97A (Homo sapiens, UniProt P51575, D97A).
T4 sequence (P51575 1-399 D97A): T1 sequence (P51575 1-399 K140A) with D97A, A140K
Described as above. The essentials: as §1

The target of experiment [5] is T5, P2X1 receptor R139A (Homo sapiens, UniProt P51575, R139A).
T5 sequence (P51575 1-399 R139A): T1 sequence (P51575 1-399 K140A) with R139A, A140K
Nature of the experiment: Calcium ion influx assay. It is filed as cell-based.

Experiment [6] has as its target T6, P2X1 receptor L218T (Homo sapiens, UniProt P51575, L218T).
T6 sequence (P51575 1-399 L218T): T1 sequence (P51575 1-399 K140A) with A140K, L218T
Nature of the experiment: Saturation radioligand binding with [3H]-α,β-methylene ATP. Summed up: as §1

Numbering of substitutions follows the chain as printed.

As for `Nc1ncnc2c1ncn2[C@@H]1O[C@H](COP(=O)(O)CP(=O)(O)OP(=O)(O)O)[C@@H](O)[C@H]1O` [α,β-methylene ATP], the “binding affinity compared to WT-P2X1” value is “comparable to that of WT-P2X1” in experiment [1], “reduced” in experiment [3], “similar” in experiment [4] and “similar” in experiment [6]. Besides, the “fold decrease in potency compared to WT-P2X1” value was determined as 58 fold in experiment [2] and 3.5 fold in experiment [5]. The “desensitisation rate compared to WT-P2X1” value in experiment [5] (maximal α,β-methylene ATP) is “significantly slowed the desensitisation rate”.
